Test results reported in ChEMBL document CHEMBL1123757, “Selective thromboxane synthetase inhibitors and antihypertensive agents. New derivatives of 4-hydrazino-5H-pyridazino[4,5-b]indole, 4-hydrazinopyridazino[4,5-a]indole, and related compounds” (J Med Chem, 1987).

Columns and labels:
Rattus norvegicus [1] = assay: Antihypertensive activity in spontaneously hypertensive rats (SHR) measured by percentage fall in cardiac rhythm (CR) at 25 mg/kg administered intraperitoneally at 3 h; format: functional, Heart; conditions: route intraperitoneal
Procedure, shortened: (§1)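 Unanesthetized Okamoto-strain SHR, male and female, 8 weeks old, 300–350 g, systolic pressure ≥190 mmHg, heart rate 400–650 beats/min; five animals per dose. Given ip at 2.5 mL/kg, dissolved or suspended in normal saline or saline with 0.2% (carboxymethyl)cellulose and 1.0% Tween 80. Tail AP and CR recorded by mechanical transduction at set times; reported as percentage fall from control.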

Rattus norvegicus [2] = assay: Antihypertensive activity in spontaneously hypertensive rats (SHR) measured by percentage fall in cardiac rhythm (CR) at 25 mg/kg administered intraperitoneally at 5 h; format: functional, Heart; conditions: route intraperitoneal
Procedure, shortened: (§2)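 Conscious SHR (Okamoto strain), 8 weeks old, male and female, 300–350 g, systolic BP ≥190 mmHg, CR 400–650 beats/min. Given ip or po at 2.5 mL/kg in normal saline or saline with 0.2% (carboxymethyl)cellulose and 1.0% Tween 80. Tail AP and CR recorded by mechanical transduction at 1, 3, 5 and 24 h, five animals per dose. Effect expressed as % fall versus control.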

Rattus norvegicus [3] = assay: Antihypertensive activity in spontaneously hypertensive rats (SHR) measured by percentage fall in arterial pressure (AP) at 25 mg/kg administered intraperitoneally at 1 h; format: functional, Artery; conditions: route intraperitoneal; procedure, shortened: as §1
Rattus norvegicus [4] = assay: Antihypertensive activity in spontaneously hypertensive rats (SHR) measured by percentage fall in arterial pressure (AP) at 25 mg/kg administered intraperitoneally at 5 h; format: functional, Artery; conditions: route intraperitoneal; procedure, shortened: as §1
Rattus norvegicus [5] = assay: Antihypertensive activity in spontaneously hypertensive rats (SHR) measured by percentage fall in cardiac rhythm (CR) at 25 mg/kg administered intraperitoneally at 1 h; format: functional, Heart; conditions: route intraperitoneal; procedure, shortened: as §1
Rattus norvegicus [6] = assay: Antihypertensive activity in spontaneously hypertensive rats (SHR) measured by percentage fall in arterial pressure (AP) at 25 mg/kg administered intraperitoneally at 3 h; format: functional, Artery; conditions: route intraperitoneal; procedure, shortened: as §1
Rattus norvegicus [7] = assay: Antihypertensive activity in spontaneously hypertensive rats (SHR) measured by percentage fall in arterial pressure (AP) at 25 mg/kg administered intraperitoneally at 24 h; format: functional, Artery; conditions: route intraperitoneal; procedure, shortened: as §1
Homo sapiens [8] = organism: Homo sapiens; assay: In vitro inhibition of platelet aggregation induced by ADP-II (PRP incubated for 5 minutes at 37 degree C) at 10e-5 M; No significance; format: functional
Procedure, shortened: (§3)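 Human venous blood anticoagulated with 3.8% sodium citrate (1:9). PRP from centrifugation at 800 rpm for 10 min at room temperature. Count adjusted with PPP to […]. Compound in saline with 10% ethylene glycol is added to PRP and incubated at 37 °C before the agonist. Agonists: ADP 2×10^-5 M, AA 0.6 mM, PGH2 2.8 μM, adrenaline 0.6 μM. Born absorbance aggregometry; n = 5.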

Homo sapiens [9] = organism: Homo sapiens; assay: In vitro inhibition of platelet aggregation induced by […] (PRP incubated for 5 minutes at 37 degree C) at 10e-5 M; No significance; format: functional
Homo sapiens [10] = organism: Homo sapiens; assay: In vitro inhibition of platelet aggregation induced by ADP-II (PRP incubated for 60 minutes at 37 degree C) at 10e-5 M; format: functional; conditions: 1 h; procedure, shortened: as §3
Homo sapiens [11] = organism: Homo sapiens; assay: In vitro inhibition of platelet aggregation induced by AA (PRP incubated for 60 minutes at 37 degree C) at 10e-5 M; No significance; format: functional; procedure, shortened: as §3
Rattus norvegicus [12] = assay: Antihypertensive activity in spontaneously hypertensive rats (SHR) measured by percentage fall in cardiac rhythm (CR) at 25 mg/kg administered intraperitoneally at 24 h; format: functional, Heart; conditions: route intraperitoneal; procedure, shortened: as §1
Rattus norvegicus [13] = assay: Antihypertensive activity in spontaneously hypertensive rats (SHR) measured by percentage fall in cardiac rhythm (CR) at 25 mg/kg administered intraperitoneally at 5 h;No significance; format: functional, organism-based; design: dose 25 mg/kg; conditions: Heart; procedure, shortened: as §2
Rattus norvegicus [14] = assay: Antihypertensive activity in spontaneously hypertensive rats (SHR) measured by percentage fall in cardiac rhythm (CR) at 25 mg/kg administered intraperitoneally at 24 h;No significance; format: functional, organism-based; design: dose 25 mg/kg; conditions: Heart; procedure, shortened: as §1
Rattus norvegicus [15] = assay: Antihypertensive activity in spontaneously hypertensive rats (SHR) measured by percentage fall in cardiac rhythm (CR) at 25 mg/kg administered intraperitoneally at 3 h;No significance; format: functional, organism-based; design: dose 25 mg/kg; conditions: Heart; procedure, shortened: as §2
Rattus norvegicus [16] = assay: Antihypertensive activity in spontaneously hypertensive rats (SHR) measured by percentage fall in arterial pressure (AP) at 25 mg/kg administered intraperitoneally at 5 h;No significance; format: functional, organism-based; design: dose 25 mg/kg; conditions: Artery; procedure, shortened: as §1
Rattus norvegicus [17] = assay: Antihypertensive activity in spontaneously hypertensive rats (SHR) measured by percentage fall in cardiac rhythm (CR) at 25 mg/kg administered intraperitoneally at 1 h;No significance; format: functional, organism-based; design: dose 25 mg/kg; conditions: Heart; procedure, shortened: as §1
Rattus norvegicus [18] = assay: Antihypertensive activity in spontaneously hypertensive rats (SHR) measured by percentage fall in arterial pressure (AP) at 25 mg/kg administered intraperitoneally at 24 h;No significance; format: functional, organism-based; design: dose 25 mg/kg; conditions: Artery; procedure, shortened: as §1

Row | SMILES | Decrease in CR (Rattus norvegicus [1]) | Decrease in CR (Rattus norvegicus [2]) | Decrease in AP (Rattus norvegicus [3]) | Decrease in AP (Rattus norvegicus [4]) | Decrease in AP (Rattus norvegicus [6]) | Decrease in AP (Rattus norvegicus [7]) | Decrease in CR (Rattus norvegicus [12]) | further results
1 | CCOc1ccc2[nH]c3c(NN)nncc3c2c1 | -11% | -9% | 29% | 24% | 28% | 5% | – | Decrease in CR (Rattus norvegicus [5]): -20%
2 | COc1ccc2c(c1)cc1c(S)nncn12 | – | – | – | – | – | – | – | inhibition (Homo sapiens [8]): No significant values; inhibition (Homo sapiens [9]): No significant values; inhibition at 10 µM (Homo sapiens [10]): 100%; inhibition (Homo sapiens [11]): No significant values
3 | COc1ccc2c(c1)cc1c(O)nncn12 | – | – | – | – | – | – | – | inhibition (Homo sapiens [8]): No significant values; inhibition (Homo sapiens [9]): No significant values; inhibition at 10 µM (Homo sapiens [10]): 100%; inhibition (Homo sapiens [11]): No significant values
4 | COc1ccc2[nH]c3c(NN=C(C)C)nncc3c2c1 | -11% | -8% | – | 14% | 13% | 7% | -10% | –
5 | COc1ccc2[nH]c3c(N/N=C\c4ccccc4)nncc3c2c1 | -20% | – | – | 8% | 6% | – | -13% | –
6 | Cl.NNc1[nH]ncc2c3cc(OCc4ccccc4)ccc3nc1-2 | -13% | -15% | 18% | 28% | 33% | 9% | -16% | Decrease in CR (Rattus norvegicus [5]): -7%
7 | COc1ccc2[nH]c3c(cnn4nnnc34)c2c1 | – | – | – | 8% | 12% | 6% | – | Decrease in CR (Rattus norvegicus [13]): No significant values; Decrease in CR (Rattus norvegicus [14]): No significant values; Decrease in CR (Rattus norvegicus [15]): No significant values
8 | CCOc1ccc2[nH]c3c(S)nncc3c2c1 | – | – | 10% | – | 5% | – | – | Decrease in AP (Rattus norvegicus [16]): No significant values; Decrease in CR (Rattus norvegicus [13]): No significant values; Decrease in CR (Rattus norvegicus [17]): No significant values; Decrease in CR (Rattus norvegicus [14]): No significant values; Decrease in AP (Rattus norvegicus [18]): No significant values; Decrease in CR (Rattus norvegicus [15]): No significant values
9 | COc1ccc2c(c1)cc1c(NN)nncn12.Cl | – | – | 9% | – | – | – | – | –
